Measurements from article PMC4377729 (Theranostics, 2015).

Experiments:
[1] = assay type: in vivo; details: 10 nmol (0.4 mg/kg) intravenously, mice, 4 h post-injection
Summary of the method: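 Nude mice (about 25 g) were anesthetized with ip ketamine/xylazine, given 10 nmol (0.4 mg/kg) conjugate iv in saline, and imaged 4 h later. Excitation was 745-779 nm light at 14 mW cm-2, with 800-848 nm emission and fixed exposure. SBR is tissue signal over neighbouring muscle or skin. For biodistribution, mice were killed at 30-240 min and organs resected and imaged; n ≥ 3 per time point.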

[2] = in DMSO; cited from earlier work
[3] = previously reported; cited from earlier work

CC1(C)C(/C=C/C2=C(Oc3ccc(S(=O)(=O)O)cc3)C(=C/C=C3/N(CCCCS(=O)(=O)O)c4ccc(S(=O)(=O)[O-])cc4C3(C)C)/CCC2)=[N+](CCCCCC(=O)O)c2ccc(S(=O)(=O)O)cc21 [CW800]
location of NIR fluorescence signal / tissue uptake (in words) [1]: elevated nonspecific background signals in the liver and skin

CC1(C)C(/C=C/C=C/C=C/C=C2\N(CCCCS(=O)(=O)[O-])c3ccc4ccccc4c3C2(C)C)=[N+](CCCCS(=O)(=O)[O-])c2ccc3ccccc3c21.[Na+] [ICG]
QY of calibration standard [2]: 13%

CC1(C)C(/C=C/C2=C(Oc3ccc(CCC(=O)NCCC(O)(P(=O)([O-])O)P(=O)(O)O)cc3)C(=C\C=C3/N(CCCCS(=O)(=O)O)c4ccc(S(=O)(=O)O)cc4C3(C)C)/CCC2)=[N+](CCCCS(=O)(=O)O)c2ccc(S(=O)(=O)O)cc21 (stereo not drawn) [Pam78]
binding to hydroxyapatite (HA) in vitro and in vivo (in words) [3]: rapid and specific binding to hydroxyapatite (HA) in vitro and in vivo
